The values that follow come from ChEMBL document CHEMBL2396518, “A facile synthesis, anti-inflammatory and analgesic activity of isoxazolyl-2,3-dihydrospiro[benzo[f]isoindole-1,3'-indoline]-2',4,9-triones” (2013).

One may read the inhibition in vivo as the share of the control response that was lost under treatment.

Holding throughout (format): functional
For assay [1], the system named is Mus musculus. Nature of the assay: Analgesic activity in Swiss albino mouse assessed as inhibition of acetic acid-induced writhing at 50 mg/kg, po administered 30 mins followed by acetic acid challenge measured for 20 mins relative to control. The essentials:
(§1)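 Mice were fasted 18 h with water ad libitum and split into 6 groups. Test agents were dosed orally at 50 mg/kg, with diclofenac 50 mg/kg as standard. After 30 min, 1.0% v/v acetic acid was given ip at 1 mL/100 g. Writhes were counted over 20 min. % inhibition = (mean control writhes − mean test writhes)/mean control writhes × 100. Results are mean ± S.E.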
(Writhing tests count abdominal constrictions after an irritant is injected.)

In assay [2] the test system is Rattus norvegicus. Nature of the assay: Antiinflammatory activity in carrageenan-induced Wistar rat paw edema model assessed as paw volume at 100 mg/kg, po administered 30 mins prior to carrageenan challenge measured at 6 hrs by plethysmographic analysis (reference value: 0.96 +/- 0.03 ml). In general terms: The carrageenan paw model is a standard test of acute inflammation.

The test system of assay [3] is Rattus norvegicus. Kind of assay: Antiinflammatory activity in carrageenan-induced Wistar rat paw edema model assessed as paw volume at 100 mg/kg, po administered 30 mins prior to carrageenan challenge measured at 4 hrs by plethysmographic analysis (reference value: 1.2 +/- 0.05 ml).
Assay [4] deals with Rattus norvegicus. Kind of assay: Antiinflammatory activity in carrageenan-induced Wistar rat paw edema model assessed as paw volume at 100 mg/kg, po administered 30 mins prior to carrageenan challenge measured at 2 hrs by plethysmographic analysis (reference value: 1.07 +/- 0.08 ml).
The subject of assay [5] is Rattus norvegicus. Nature of the assay: Antiinflammatory activity in carrageenan-induced Wistar rat paw edema model assessed as paw volume at 100 mg/kg, po administered 30 mins prior to carrageenan challenge measured at 1 hr by plethysmographic analysis (reference value: 0.90 +/- 0.05 ml).
Assay [6] concerns Mus musculus. Kind of assay: Analgesic activity in Swiss albino mouse assessed as inhibition of acetic acid-induced writhing at 50 mg/kg administered 30 mins followed by acetic acid challenge measured for 20 mins relative to control. The essentials: as §1

Turning to `Cc1noc(/C=C/c2ccccc2)c1N1CC2=C(C(=O)c3ccccc3C2=O)C12C(=O)Nc1ccccc12` (stereo unspecified), the inhibition in vivo at 50 mg/kg in the assay with Mus musculus [1] stood at 22.4%. Further, the Activity in the assay with Rattus norvegicus [2] was found to be 0.6 mL; in the assay on Rattus norvegicus [3], 0.75 mL; in the assay on Rattus norvegicus [4] it was 0.84 mL; in the assay with Rattus norvegicus [5] it was 0.75 mL.

Take `Cc1ccc(/C=C/c2onc(C)c2N2CC3=C(C(=O)c4ccccc4C3=O)C23C(=O)Nc2ccccc23)cc1` (stereo unspecified): the inhibition in vivo at 50 mg/kg in the assay on Mus musculus [1] turned out to be 26.3%. For the same compound, the Activity in the assay with Rattus norvegicus [2] is 0.54 mL; in the assay with Rattus norvegicus [3], 0.69 mL; with Rattus norvegicus [4], 0.8 mL; in the assay on Rattus norvegicus [5] it was 0.7 mL.

With `COc1ccc(/C=C/c2onc(C)c2N2CC3=C(C(=O)c4ccccc4C3=O)C23C(=O)Nc2ccccc23)cc1` (stereo unspecified), the inhibition in vivo at 50 mg/kg in the assay on Mus musculus [1] was 19.6%. Further, the Activity with Rattus norvegicus [2] came out at 0.6 mL; in the assay on Rattus norvegicus [3] it was 0.65 mL; with Rattus norvegicus [4] it was 0.91 mL; with Rattus norvegicus [5], 0.8 mL.

In the case of `Cc1noc(/C=C/c2ccc(Cl)cc2)c1N1CC2=C(C(=O)c3ccccc3C2=O)C12C(=O)Nc1ccccc12` (stereo unspecified), the inhibition in vivo at 50 mg/kg in the assay with Mus musculus [1] was 50.4%. Also, the Activity in the assay on Rattus norvegicus [2] was 0.41 mL; in the assay on Rattus norvegicus [3] it was 0.65 mL; in the assay with Rattus norvegicus [4] it was 0.69 mL; with Rattus norvegicus [5], 0.54 mL.

Turning to `Cc1noc(/C=C/c2ccc(Cl)cc2Cl)c1N1CC2=C(C(=O)c3ccccc3C2=O)C12C(=O)Nc1ccccc12` (stereo unspecified), the inhibition in vivo at 50 mg/kg in the assay on Mus musculus [1] was 44.8%. The Activity in the assay with Rattus norvegicus [2] amounted to 0.32 mL; with Rattus norvegicus [3], 0.54 mL; in the assay with Rattus norvegicus [4] it was 0.71 mL; in the assay with Rattus norvegicus [5], 0.57 mL.

In the case of `Cc1noc(/C=C/c2c(Cl)cccc2Cl)c1N1CC2=C(C(=O)c3ccccc3C2=O)C12C(=O)Nc1ccccc12` (stereo unspecified), the inhibition in vivo at 50 mg/kg with Mus musculus [1] was 48.3%. Moreover, the Activity with Rattus norvegicus [2] stood at 0.4 mL; in the assay with Rattus norvegicus [3], 0.67 mL; in the assay with Rattus norvegicus [4], 0.7 mL; with Rattus norvegicus [5] it was 0.54 mL.

Take `Cc1noc(/C=C/c2ccccc2O)c1N1CC2=C(C(=O)c3ccccc3C2=O)C12C(=O)Nc1ccccc12` (stereo unspecified): the inhibition in vivo at 50 mg/kg with Mus musculus [1] was 20.4%. Further, the Activity is 0.52 mL with Rattus norvegicus [2], 0.8 mL in the assay on Rattus norvegicus [3], 0.81 mL with Rattus norvegicus [4] and 0.78 mL in the assay with Rattus norvegicus [5].

Consider `Cc1noc(/C=C/c2ccccc2)c1N1CC2=C(C(=O)c3ccccc3C2=O)C12C(=O)Nc1ccc(Cl)cc12` (stereo unspecified), for which the inhibition in vivo at 50 mg/kg in the assay with Mus musculus [1] worked out at 16.5%. The Activity in the assay with Rattus norvegicus [2] came to 0.63 mL; with Rattus norvegicus [3], 0.82 mL; in the assay on Rattus norvegicus [4], 0.83 mL; with Rattus norvegicus [5] it was 0.82 mL.

For the compound `COc1ccc2c(c1)C1(C(=O)N2)C2=C(CN1c1c(C)noc1/C=C/c1ccccc1)C(=O)c1ccccc1C2=O` (stereo unspecified), the inhibition in vivo at 50 mg/kg in the assay on Mus musculus [1] amounted to 18.4%. The Activity stood at 0.6 mL with Rattus norvegicus [2], 0.81 mL in the assay with Rattus norvegicus [3], 0.91 mL with Rattus norvegicus [4] and 0.73 mL with Rattus norvegicus [5].

With `Cc1ccc2c(c1)C1(C(=O)N2)C2=C(CN1c1c(C)noc1/C=C/c1ccccc1)C(=O)c1ccccc1C2=O` (stereo unspecified), in the assay with Mus musculus [1], the inhibition in vivo at 50 mg/kg is 19.5%. For the same compound, the Activity was determined as 0.55 mL with Rattus norvegicus [2], 0.83 mL with Rattus norvegicus [3], 0.89 mL in the assay on Rattus norvegicus [4] and 0.77 mL in the assay on Rattus norvegicus [5].

As for `O=C(O)Cc1ccccc1Nc1c(Cl)cccc1Cl` [DICLOFENAC], the inhibition in vivo at 50 mg/kg in the assay on Mus musculus [6] came to 53.6%.
